Experimental data from ChEMBL document CHEMBL4270486, “Anti-inflammatory Activity of Natural Geranylated Flavonoids: Cyclooxygenase and Lipoxygenase Inhibitory Properties and Proteomic Analysis” (J Nat Prod, 2017).
Activity calls are given as the source filed them. The calls are words filed in the database; no cut-off is given here.

What was measured:
[1] = target: T1, Polyunsaturated fatty acid 5-lipoxygenase (Homo sapiens, UniProt P09917); assay: Inhibition of human recombinant 5-LOX assessed as reduction in leukotriene B4 production pre-incubated for 10 mins before arachidonic acid addition and measured after 10 mins by ELISA
T1 sequence (P09917 whole entry): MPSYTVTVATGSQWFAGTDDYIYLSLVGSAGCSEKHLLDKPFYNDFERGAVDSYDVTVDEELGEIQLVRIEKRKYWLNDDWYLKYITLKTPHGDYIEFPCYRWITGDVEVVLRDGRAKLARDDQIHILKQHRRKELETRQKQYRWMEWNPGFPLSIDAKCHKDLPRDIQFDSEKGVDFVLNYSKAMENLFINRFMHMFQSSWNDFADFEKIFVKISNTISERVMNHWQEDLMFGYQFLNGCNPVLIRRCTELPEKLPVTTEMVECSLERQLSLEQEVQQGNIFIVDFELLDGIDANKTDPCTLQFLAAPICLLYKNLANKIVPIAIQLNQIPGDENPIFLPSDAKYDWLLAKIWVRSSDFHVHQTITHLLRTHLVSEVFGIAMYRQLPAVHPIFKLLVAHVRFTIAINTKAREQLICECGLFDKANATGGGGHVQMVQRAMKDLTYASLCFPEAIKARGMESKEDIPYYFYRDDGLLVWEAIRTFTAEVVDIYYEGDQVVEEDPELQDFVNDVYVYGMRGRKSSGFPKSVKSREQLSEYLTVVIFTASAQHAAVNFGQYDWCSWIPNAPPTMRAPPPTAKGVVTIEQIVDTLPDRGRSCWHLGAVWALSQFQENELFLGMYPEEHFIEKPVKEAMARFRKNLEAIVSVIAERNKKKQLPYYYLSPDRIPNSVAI
Method in brief: (§1)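 Human recombinant 5-LOX, 1 unit/reaction, in PBS pH 7.4 containing 1 mM Na2EDTA and 200 μM ATP. Test compound in DMSO incubated 10 min at 4 °C. Reaction started with CaCl2 and arachidonic acid, 10 min at 37 °C, stopped with formic acid. LTB4 measured by ELISA (A405). Screening at 20 μM; ≥3 experiments, duplicate wells.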

[2] = target: T2, Polyunsaturated fatty acid 5-lipoxygenase (Homo sapiens) (UniProt P09917); assay: Inhibition of human recombinant 5-LOX assessed as reduction in leukotriene B4 production at 20 uM pre-incubated for 10 mins before arachidonic acid addition and measured after 10 mins by ELISA
T2 sequence (whole entry): T1 sequence (P09917 whole entry)
Method in brief: as §1, with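 “(A405). […]” for “(A405).”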

[3] = target: T3, Prostaglandin G/H synthase 2 (Homo sapiens, UniProt P35354); assay: Inhibition of human recombinant COX2 assessed as reduction in PGE2 formation pre-incubated for 5 mins before arachidonic acid addition and measured after 20 mins by ELISA
T3 sequence (P35354 whole entry): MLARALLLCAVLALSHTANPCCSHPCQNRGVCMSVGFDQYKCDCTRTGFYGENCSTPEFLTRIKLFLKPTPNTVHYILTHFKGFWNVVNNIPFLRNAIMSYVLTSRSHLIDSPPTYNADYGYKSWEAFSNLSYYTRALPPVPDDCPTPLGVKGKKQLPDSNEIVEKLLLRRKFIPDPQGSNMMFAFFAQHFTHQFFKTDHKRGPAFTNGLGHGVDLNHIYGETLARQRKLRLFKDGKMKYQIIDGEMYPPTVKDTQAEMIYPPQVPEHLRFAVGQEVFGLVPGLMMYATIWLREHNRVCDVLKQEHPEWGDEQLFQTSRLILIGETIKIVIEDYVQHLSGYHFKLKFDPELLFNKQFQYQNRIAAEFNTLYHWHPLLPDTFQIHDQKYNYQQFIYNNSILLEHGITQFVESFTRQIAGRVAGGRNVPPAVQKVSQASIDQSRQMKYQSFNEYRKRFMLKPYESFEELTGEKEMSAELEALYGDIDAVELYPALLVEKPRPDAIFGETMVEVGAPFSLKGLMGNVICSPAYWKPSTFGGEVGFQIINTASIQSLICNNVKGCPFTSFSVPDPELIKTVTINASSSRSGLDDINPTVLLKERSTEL

[4] = target: T2, Polyunsaturated fatty acid 5-lipoxygenase (Homo sapiens); assay: Potency index, ratio of IC50 for zileuton to IC50 for test compound fior inhibition of human recombinant 5-LOX assessed as reduction in leukotriene B4 production pre-incubated for 10 mins before arachidonic acid addition and measured after 10 mins by ELISA
[5] = target: T4, Prostaglandin G/H synthase 1 (Ovis aries, UniProt P05979); assay: Inhibition of ram seminal vesicle COX1 assessed as reduction in PGE2 formation pre-incubated for 5 mins before arachidonic acid addition and measured after 20 mins by ELISA
T4 sequence (P05979 whole entry): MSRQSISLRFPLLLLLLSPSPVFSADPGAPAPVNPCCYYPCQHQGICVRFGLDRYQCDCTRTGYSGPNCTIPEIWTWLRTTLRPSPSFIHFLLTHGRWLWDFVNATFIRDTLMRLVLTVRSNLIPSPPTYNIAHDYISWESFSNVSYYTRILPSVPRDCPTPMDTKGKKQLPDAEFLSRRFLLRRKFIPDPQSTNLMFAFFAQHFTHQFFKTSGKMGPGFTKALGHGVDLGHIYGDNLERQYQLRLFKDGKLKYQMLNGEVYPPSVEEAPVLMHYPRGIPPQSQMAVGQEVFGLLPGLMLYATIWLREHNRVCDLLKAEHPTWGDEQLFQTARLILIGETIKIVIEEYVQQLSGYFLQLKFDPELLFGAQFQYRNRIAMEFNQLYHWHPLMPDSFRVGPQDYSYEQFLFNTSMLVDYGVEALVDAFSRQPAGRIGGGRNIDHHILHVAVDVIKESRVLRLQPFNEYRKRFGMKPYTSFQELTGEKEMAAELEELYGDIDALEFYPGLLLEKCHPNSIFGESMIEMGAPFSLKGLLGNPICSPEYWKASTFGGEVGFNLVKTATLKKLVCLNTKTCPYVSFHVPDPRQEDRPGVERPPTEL
Method in brief: (§2)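 COX-1 from ram seminal vesicles (1 unit) or human recombinant COX-2 (0.5 unit) in 100 mM Tris pH 8.0 with 5 μM hematin, 18 mM L-epinephrine and 50 μM Na2EDTA. Compound in DMSO preincubated 5 min at room temperature. Arachidonic acid added, 20 min at 37 °C, stopped with formic acid. PGE2 by ELISA (A405).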

[6] = target: T5, Prostaglandin G/H synthase 2 (Homo sapiens) (UniProt P35354); assay: Inhibition of human recombinant COX2 assessed as reduction in PGE2 formation at 20 uM pre-incubated for 5 mins before arachidonic acid addition and measured after 20 mins by ELISA; method in brief: as §2
T5 sequence (whole entry): T3 sequence (P35354 whole entry)

[7] = Selectivity index, ratio of IC50 for ram seminal vesicle COX1 to IC50 for human recombinant COX2
THP-1 [8] = assay: Inhibition of LPS-induced increase in CXCL1 protein expression in LPS-stimulated human THP1 cells at 2 uM by proteomic analysis relative to untreated control; assay type: functional, cell-based
Method in brief: (§3)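 THP-1 monocytes in RPMI 1640 with 10% FBS and 2 mM L-glutamine, differentiated to macrophages with phorbol myristate acetate, then 24 h serum-free. Pretreatment 1 h with compound in DMSO (2 μM final) or DMSO alone, then LPS (E. coli 0111:B4, 1.0 μg/mL) for 24 h. Filter-aided trypsin digestion, iTRAQ 4-plex labelling, LC-MS/MS. Five biological replicates pooled per group.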

THP-1 [9] = assay: Inhibition of LPS-induced increase in IL1 protein expression in LPS-stimulated human THP1 cells at 2 uM by proteomic analysis relative to untreated control; assay type: functional, cell-based; method in brief: as §3
THP-1 [10] = assay: Increase in COX2 protein expression in human THP1 cells at 2 uM by proteomic analysis relative to untreated control; assay type: ADME, cell-based; conditions: thp-1, 2 µM; method in brief: as §3
THP-1 [11] = assay: Inhibition of LPS-induced increase in CCL5 protein expression in LPS-stimulated human THP1 cells at 2 uM by proteomic analysis relative to untreated control; assay type: functional, cell-based; method in brief: as §3
THP-1 [12] = assay: Increase in TX1B3 protein expression in human THP1 cells at 2 uM by proteomic analysis relative to untreated control; assay type: ADME, cell-based; conditions: read-out: FC; method in brief: as §3
THP-1 [13] = assay: Inhibition of LPS-induced decrease in VIP2 protein expression in LPS-stimulated human THP1 cells at 2 uM by proteomic analysis relative to untreated control; assay type: functional, cell-based; method in brief: as §3
THP-1 [14] = assay: Increase in COX2 protein expression in LPS-stimulated human THP1 cells at 2 uM by proteomic analysis relative to untreated control; assay type: functional; method in brief: as §3
THP-1 [15] = assay: Inhibition of LPS-induced increase in TNFalpha protein expression in LPS-stimulated human THP1 cells at 2 uM by proteomic analysis relative to untreated control; assay type: functional, cell-based; method in brief: as §3
THP-1 [16] = assay: Inhibition of LPS-induced increase in CCL1 protein expression in LPS-stimulated human THP1 cells at 2 uM by proteomic analysis relative to untreated control; assay type: functional, cell-based; method in brief: as §3
THP-1 [17] = assay: Increase in RNF207 protein expression in human THP1 cells at 2 uM by proteomic analysis relative to untreated control; assay type: ADME, cell-based; conditions: read-out: FC; method in brief: as §3

Row | SMILES | IC50 [1] [µM] | inhibition [2] | IC50 [3] [µM] | IC50 [5] [µM] | inhibition [6] | Ratio IC50 [7] | other results
1 | COc1cc(C2CC(=O)c3c(cc4c(c3O)C=CC(C)(CCC=C(C)C)O4)O2)cc(OC)c1O (configuration not stated) | 0.37 | Active | – | – | – | – | –
2 | CC(C)=CCCC1(C)C=Cc2c(cc3c(c2O)C(=O)C[C@@H](c2cc(O)cc(O)c2)O3)O1 (some centres not stated) | 0.35 | Active | – | – | – | – | –
3 | CC(C)=CCC/C(C)=C/Cc1c(O)cc2occc(=O)c2c1O | 2.46 | Active | – | – | – | – | –
4 | COc1cc([C@@H]2CC(=O)c3c(cc(O)c(C/C=C(\C)CCC=C(C)C)c3O)O2)cc(OC)c1O | 0.38 | Active | – | – | – | – | –
5 | COc1cc([C@@H]2CC(=O)c3c(cc(O)c(C/C=C(\C)CCC=C(C)C)c3O)O2)cc(O)c1O | 0.06 | Active | 10.6 | 3.3 | Active | 0.31 | Ratio IC50 [4]: 10
6 | CC(C)=CCC/C(C)=C/Cc1c(O)cc2c(c1O)C(=O)C[C@@H](c1ccc(O)cc1)O2 [BONANNIONE A] | – | – | 6 | 3.7 | Active | 0.62 | –
7 | COc1cc([C@@H]2CC(=O)c3c(cc4c(c3O)C=CC(C)(CCC=C(C)C)O4)O2)ccc1O (some centres not stated) | – | – | 9.5 | 26.3 | Active | 2.8 | –
8 | CC(C)=CCC/C(C)=C/Cc1c(O)cc2c(c1O)C(=O)C[C@@H](c1ccc(O)c(O)c1)O2 [NYMPHAEOL A] | 0.05 | Active | 4.2 | 1.8 | Active | – | inhibition (THP-1 [8]): Active; inhibition (THP-1 [9]): Active; Activity (THP-1 [10]): Non-Toxic; inhibition (THP-1 [11]): Active; fold induction at 2 µM (THP-1 [12]): 1.88; inhibition (THP-1 [13]): Active; fold change (FC) (THP-1 [14]): 1.55; inhibition (THP-1 [15]): Active; inhibition (THP-1 [16]): Active; fold induction at 2 µM (THP-1 [17]): 2.09
9 | COc1cc([C@@H]2CC(=O)c3c(cc(O)c(C/C=C(\C)CCC=C(C)C)c3O)O2)cc(O)c1OC | – | – | 6.4 | 4.2 | Active | 0.66 | –
